Measurements from the RNAGym collection of RNA variant scans (doi:10.1126/science.aae0568).
Variants at the floor of the assay were thinned out.

B1: tRNA (parent)
chain: GUUCCGUUGGCGUAAUGGUAACGCGUCUCCCUCCUAAGGAGAAGACUGCGGGUUCGAGUCCCGUACGGAACG

Variants of: B1
Assay: yeast fitness relative to wild type (ratio to wild type); higher = fitter; tRNA-Arg(CCU), competitive growth, 37 C, YPD
How it was run: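 Start and end populations of a pooled competition were compared by 100-nucleotide paired-end sequencing of gene amplicons. The Saccharomyces cerevisiae strains carried tRNA-Arg(CCU) gene variants at the native genomic locus, synthesised with a 3% per-site mutation rate at 69 sites, and competed in YPD at 37°C for 24 hours in six parallel replicates. Darwinian fitness relative to wild type was based on the change in genotype frequencies. Genotypes required ≥ 100 starting reads, and estimates < 0.5 were set to 0.5.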

With C11A C29G A57G C66A as the variant, how does the yeast fitness read?
The yeast fitness was at most 0.5.

For C11A C27A A40C A43G G48C A65G, which yeast fitness is on record?
The yeast fitness was 0.541.

With C11A C33G A43C G68A A70G as the variant, how does the yeast fitness read?
Its yeast fitness is at most 0.5.

With C11A C29G as the variant, how does the yeast fitness read?
The yeast fitness was 0.654.

With C11A A57G C66U as the variant, how does the yeast fitness read?
The yeast fitness was at most 0.5.

With C11A G17C C22G G23C G58C A70G as the variant, how does the yeast fitness read?
The yeast fitness was at most 0.5.

Which yeast fitness does the source give for C11A C29A U32C C66U here?
Its yeast fitness is at most 0.5.

With C11A G12A A20C C29U as the variant, how does the yeast fitness read?
The yeast fitness was at most 0.5.

With C11A C27G as the variant, how does the yeast fitness read?
Its yeast fitness is 0.589.

With C11A C24U C31U C61U G67A as the variant, how does the yeast fitness read?
The yeast fitness was at most 0.5.

With C11A C34G A43G C46G as the variant, how does the yeast fitness read?
The yeast fitness was 0.708.

With C11A C31G C60U as the variant, how does the yeast fitness read?
The yeast fitness was at most 0.5.

Which yeast fitness does the source give for C11A G12A G48A G50A here?
Its yeast fitness is at most 0.5.

Which yeast fitness does the source give for C11A C66G here?
The yeast fitness was 0.613.

With C11A C31U A65U as the variant, how does the yeast fitness read?
Its yeast fitness is at most 0.5.

For C11A A65G C66U, which yeast fitness is on record?
Its yeast fitness is 0.571.

Which yeast fitness does the source give for C11A C29A G52C G68C here?
Its yeast fitness is at most 0.5.

Which yeast fitness does the source give for C11A C30U C49A here?
Its yeast fitness is at most 0.5.

With C11A C27A C29U G58A as the variant, how does the yeast fitness read?
The yeast fitness was at most 0.5.

With C11A A45C as the variant, how does the yeast fitness read?
The yeast fitness was 0.563.

Which yeast fitness does the source give for C11A C27G U35A A43U here?
The yeast fitness was at most 0.5.

Which yeast fitness does the source give for C11A C34A G58C here?
Its yeast fitness is at most 0.5.

With C11A C33G C34G C61A as the variant, how does the yeast fitness read?
The yeast fitness was at most 0.5.

Which yeast fitness does the source give for C11A C30G C31U U32C G52A here?
The yeast fitness was 0.566.

For C11A C61U A65G G67C, which yeast fitness is on record?
Its yeast fitness is at most 0.5.

Which yeast fitness does the source give for C11A C31U A69C A70G here?
The yeast fitness was at most 0.5.

Which yeast fitness does the source give for C11A A69C here?
Its yeast fitness is 0.671.

For C11A C27U C61G, which yeast fitness is on record?
Its yeast fitness is at most 0.5.

For C11A C22G C33U C34A G41A A65G, which yeast fitness is on record?
Its yeast fitness is 0.527.

For C11A C33U A43U G67A, which yeast fitness is on record?
Its yeast fitness is at most 0.5.

For C11A G12C C33U A43C, which yeast fitness is on record?
Its yeast fitness is at most 0.5.

For C11A A43U G48C C60G, which yeast fitness is on record?
Its yeast fitness is at most 0.5.

Which yeast fitness does the source give for C11A C29U C33U here?
The yeast fitness was at most 0.5.

With C11A C31A C61A as the variant, how does the yeast fitness read?
The yeast fitness was 0.563.

Which yeast fitness does the source give for C11A C29U A43C here?
The yeast fitness was 0.599.

With C11A G17A C62U C66U as the variant, how does the yeast fitness read?
The yeast fitness was at most 0.5.

With C11A C29A C46A A70G as the variant, how does the yeast fitness read?
The yeast fitness was 0.541.

With C11A C29A G67C as the variant, how does the yeast fitness read?
Its yeast fitness is at most 0.5.

Which yeast fitness does the source give for C11A C33A A36C here?
Its yeast fitness is 0.506.

Which yeast fitness does the source give for C11A G18C here?
The yeast fitness was at most 0.5.

With C11A C24U G38C as the variant, how does the yeast fitness read?
The yeast fitness was at most 0.5.

With C11A C55G C66A as the variant, how does the yeast fitness read?
Its yeast fitness is at most 0.5.

Which yeast fitness does the source give for C11A C61U here?
The yeast fitness was 0.621.

For C11A C61A, which yeast fitness is on record?
The yeast fitness was 0.613.

For C11A C27A C33G A42C C66U, which yeast fitness is on record?
The yeast fitness was at most 0.5.

Which yeast fitness does the source give for C11A C22G C49G G68C A69C here?
Its yeast fitness is at most 0.5.

With C11A C30A as the variant, how does the yeast fitness read?
The yeast fitness was 0.523.

Which yeast fitness does the source give for C11A C30U here?
Its yeast fitness is 0.598.

For C11A C30G, which yeast fitness is on record?
The yeast fitness was at most 0.5.

With C11A C62A A70U as the variant, how does the yeast fitness read?
Its yeast fitness is at most 0.5.

For C11A C24G C30G G56A, which yeast fitness is on record?
The yeast fitness was at most 0.5.

With C11A A45U C55U G68U as the variant, how does the yeast fitness read?
Its yeast fitness is at most 0.5.

With C11A C30G A45U G56C as the variant, how does the yeast fitness read?
Its yeast fitness is at most 0.5.

Which yeast fitness does the source give for C11A C22U C24G C30G here?
The yeast fitness was at most 0.5.

With C11A C27G C55A C61G as the variant, how does the yeast fitness read?
Its yeast fitness is at most 0.5.

With C11A C27U G44U U64G A65G as the variant, how does the yeast fitness read?
Its yeast fitness is 0.593.

For C11A C30U G56A A69C, which yeast fitness is on record?
Its yeast fitness is at most 0.5.

With C11A C31A C66G A69U as the variant, how does the yeast fitness read?
The yeast fitness was at most 0.5.

With C11A C31A G68C as the variant, how does the yeast fitness read?
Its yeast fitness is at most 0.5.

Which yeast fitness does the source give for C11A C31G A70U here?
The yeast fitness was at most 0.5.

Which yeast fitness does the source give for C11A C27U C49A here?
Its yeast fitness is 0.752.

Which yeast fitness does the source give for C11A C27U C33U U35C C61G A65G here?
The yeast fitness was at most 0.5.

Which yeast fitness does the source give for C11A C62A A65C here?
Its yeast fitness is at most 0.5.

With C11A C24U U32G A40U U64G as the variant, how does the yeast fitness read?
Its yeast fitness is at most 0.5.

Which yeast fitness does the source give for C11A A65C here?
Its yeast fitness is 0.607.

With C11A C34G A65U as the variant, how does the yeast fitness read?
The yeast fitness was at most 0.5.

For C11A C31U U53A, which yeast fitness is on record?
The yeast fitness was 0.513.

For C11A G18A A36G A42C, which yeast fitness is on record?
The yeast fitness was 0.711.

For C11A C49G A69U, which yeast fitness is on record?
Its yeast fitness is 0.585.

Which yeast fitness does the source give for C11A C27A C55U G63A G67C here?
Its yeast fitness is at most 0.5.

For C11A G17A U35G U59C, which yeast fitness is on record?
Its yeast fitness is 0.568.

Which yeast fitness does the source give for C11A C33U here?
Its yeast fitness is 0.533.

With C11A C33G as the variant, how does the yeast fitness read?
The yeast fitness was 0.654.

Which yeast fitness does the source give for C11A G12C U53G A65U here?
Its yeast fitness is at most 0.5.

Which yeast fitness does the source give for C11A G18A C31U here?
Its yeast fitness is 0.535.

With C11A C31A G51C as the variant, how does the yeast fitness read?
Its yeast fitness is at most 0.5.

For C11A A43U C46U U47G A70U, which yeast fitness is on record?
Its yeast fitness is at most 0.5.

With C11A G18A C27U C34G A42C as the variant, how does the yeast fitness read?
Its yeast fitness is at most 0.5.

With C11A C24G C30G C55G as the variant, how does the yeast fitness read?
The yeast fitness was at most 0.5.

For C11A C33U C49U C61U, which yeast fitness is on record?
The yeast fitness was at most 0.5.

Which yeast fitness does the source give for C11A C31G C33U C61G U64A here?
Its yeast fitness is at most 0.5.

With C11A G18A A36U G41C C55U U64C as the variant, how does the yeast fitness read?
Its yeast fitness is at most 0.5.

Which yeast fitness does the source give for C11A C60A here?
The yeast fitness was at most 0.5.

For C11A G18A G68A, which yeast fitness is on record?
Its yeast fitness is at most 0.5.
